# This is a sample that favours compounds with a hit; in the whole collection about 1.7% have one here.
# UCH37 inh: inhibitors of human deubiquitinating enzyme UCH37; hit rate 0.33% among 330,000; Q9Y5K5; AID 588478; inhibition, % (concentration not given with the values); purified proteasome/UCH37, Ub-AMC cleavage fluorescence;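 active = mean inhibition over replicate wells above about 20%, limit read from the data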;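 note: 0% = compound-free wells with enzyme and 100% = wells lacking proteasome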
#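 system = Proteasome-associated human UCH37 deubiquitinase | amount = 0.15 nM proteasome as dispensed | medium = pH 7.4 Tris-HCl (50 mM) with ovalbumin, ATP-MgCl2, DTT | incubation = 30 min preincubation with enzyme, 25 min cleavage at room temperature | detection = AMC fluorescence 355/460 nm | read-out basis = percent inhibition | controls = no-proteasome and no-compound wells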
# PLCg1 inh: inhibitors of human phospholipase C gamma1 | purified PLC-gamma1, fluorogenic substrate, fluorescence | hit rate 0.84% among 370,000 | P19174 | inhibition, % at 12.2 µM | AID 720700; in the data active = inhibition above about 9.5%
# Rpn11 inh: blocks the human proteasome subunit Rpn11 | O00487 | inhibition, % at 20 µM | AID 588493 | hit rate 0.59% among 360,000 | human 26S proteasome, Ub4-pepOG fluorescence polarization; 20S core pre-blocked with epoxomicin;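 active = inhibition at 20 µM, scaled to each plate's controls, above about 33%, limit read from the data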
# PLCb3 inh: inhibitors of human phospholipase C beta3. Q01970. Purified PLC-beta3, fluorogenic substrate, fluorescence. inhibition, % at 12.2 µM. hit rate 0.18% among 370,000. AID 720704; in the data active = inhibition above about 11%;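 note: 0% = median of compound wells on plate and 100% = full blocker control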
# Rpn11 confirm: confirmation of human proteasome Rpn11 inhibitors | shares compounds with Rpn11 inh | purified human 26S proteasome, Ub4-pepOG fluorescence polarization; proteasome pretreated with epoxomicin | inhibition, % at 20 µM | hit rate 29% among 1,900 | AID 602318
# MMP-2 inh: blocks human MMP-2, flagging nonselective RPN11 hits | shares compounds with Rpn11 inh | recombinant MMP-2, FRET peptide cleavage fluorescence | inhibition, % at 20 µM | hit rate 4% among 1,900;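 note: human MMP-2 activated beforehand with APMA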
# Thrombin inh: counter-screen for RPN11 inhibitors: inhibition of bovine thrombin; shares compounds with Rpn11 inh; bovine thrombin cleavage of Ub4-pepOG, fluorescence polarization; inhibition, % at 20 µM; hit rate 13% among 1,900;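 active = mean inhibition at least 40% at 20 µM, or signal 3 deviations below plate average, so some actives read negative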;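 note: plate controls were thrombin with DMSO for no effect and buffer wells lacking thrombin for full effect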
# Target sequence (P00735 whole entry, looked up): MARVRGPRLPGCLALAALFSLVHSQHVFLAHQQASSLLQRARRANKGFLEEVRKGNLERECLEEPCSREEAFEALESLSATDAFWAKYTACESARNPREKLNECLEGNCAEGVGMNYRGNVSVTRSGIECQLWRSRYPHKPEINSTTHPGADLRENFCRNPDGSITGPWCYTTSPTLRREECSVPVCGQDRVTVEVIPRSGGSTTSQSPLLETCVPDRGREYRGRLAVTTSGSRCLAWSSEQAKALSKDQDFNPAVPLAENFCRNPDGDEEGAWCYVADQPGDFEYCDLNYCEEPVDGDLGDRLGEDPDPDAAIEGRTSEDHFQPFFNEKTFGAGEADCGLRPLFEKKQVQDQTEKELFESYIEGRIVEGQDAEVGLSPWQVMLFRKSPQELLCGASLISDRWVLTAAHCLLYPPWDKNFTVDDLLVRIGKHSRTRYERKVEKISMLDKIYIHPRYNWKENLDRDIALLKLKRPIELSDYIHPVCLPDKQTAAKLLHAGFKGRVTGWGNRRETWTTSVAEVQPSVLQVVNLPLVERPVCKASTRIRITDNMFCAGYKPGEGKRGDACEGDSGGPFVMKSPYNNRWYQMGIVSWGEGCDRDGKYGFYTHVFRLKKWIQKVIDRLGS
# Numbers without * were called inactive; i = inactive; . = no result shown. Cut-off read from the data, not from the text of the source, unless noted: active = inhibition above about 40%; inactive = the rest.
SMILES,UCH37 inh,PLCg1 inh,Rpn11 inh,PLCb3 inh,Rpn11 confirm,MMP-2 inh,Thrombin inh
CCN(CC)C(=O)c1sc2nc(-c3cccs3)cc(-c3cccs3)c2c1N,-9.4,-55.7,34.1,-79.5,.,.,.
CCS(=O)(=O)N1N=C(c2ccc(NS(C)(=O)=O)cc2)CC1c1ccccc1 (stereo not drawn),-12.7,-23.6,82.0*,-24.4,153.4*,-20.3,139.2*
N=c1c(S(=O)(=O)c2ccccc2)cc2c(=O)n3ccccc3nc2n1C1CCCC1,-21.7,-22.2,78.3*,-34.3,-12.5,-44.2,-13.3
Cc1ccc(Cn2c(C(C)Nc3nc(-c4ccc(C)cc4)cs3)nc3cc(Cl)c(Cl)cc32)cc1 (stereo not drawn),.,2.2,71.4*,-2.4,65.1*,51.0*,-40.7
COc1cc(/C=C2\SC(=Nc3c(C)n(C)n(-c4ccccc4)c3=O)NC2=O)ccc1O,8.0,-59.5,90.0*,-60.7,31.5,10.3,12.7
C=C(C)CNC(=S)NN=Cc1ccc(NC(C)=O)cc1,9.5,.,.,.,.,.,.
CC(C)Cn1c(N)c(C(=O)COC(=O)c2cc(-c3ccco3)nc3ccccc23)c(=O)n(C)c1=O,-15.6,-3.8,40.8*,-10.8,4.2,-37.1,10.2
COc1ccc(C=NN2CCN(c3ccccc3OC)CC2)cc1OC,2.0,.,.,.,.,.,.
CN(CC(=O)Nc1ccccc1Cl)C(=O)COC(=O)c1cccs1,4.8,2.5,-6.2,0.4,.,.,.
CCOc1ccc(N(CC(=O)NC2CCCCC2)C(=O)CCC(=O)Nc2nc(C)cs2)cc1,-1.9,-2.3,130.3*,-3.1,8.0,-29.8,-3.6
Cc1ccc(S(=O)(=O)Nc2ccccc2-c2ccccc2)cc1,2.6,0.7,33.4*,0.0,-24.7,13.4,-13.7
CCOc1ccc(S(=O)(=O)N(CC(=O)N/N=C/c2ccc(-c3ccc([N+](=O)[O-])cc3)o2)c2ccccc2)cc1,.,-38.0,58.5*,-47.2,43.5*,74.3*,18.6
O=C(CN1CCN(C/C=C/c2ccccc2)CC1)Nc1cc([N+](=O)[O-])ccc1Cl,1.5,-1.1,3.7,-0.7,.,.,.
O=C(O)c1ccc(NN=C/C=C/c2ccccc2[N+](=O)[O-])cc1,8.2,.,.,.,.,.,.
CCOC(=O)C1=C(O)/C(=C/c2ccc(-c3ccccc3C(=O)O)o2)SC1=Nc1ccc(OC)cc1,23.5*,-27.0,51.7*,-32.5,59.8*,11.9,40.9*
C#CCOCCOCCOCCNc1nc(N2CCN(C(=O)CCCCCCCCCCNC(=O)[C@H]([C@@H](C)CC)n3cc(CCCCN=C(N)N)nn3)CC2)nc(N2CCN(C(=O)CCCCCCCCCCNC(=O)[C@@H]([C@H](C)O)n3cc(C)nn3)CC2)n1,.,.,71.3*,.,15.2,-13.9,19.6
CNc1ccc2nnc(C(F)(F)C(F)(F)C(F)(F)F)n2n1,1.1,-1.0,105.5*,-2.8,-5.3,28.6,-14.9
Cc1ccc(C(=O)N/C(=C\c2ccc(-c3cc(Cl)ccc3Cl)o2)C(=O)NCc2cccnc2)cc1,-4.1,-25.2,50.9*,-34.2,4.6,-1.2,-1.6
O=C(NN=Cc1cc(Br)cc(Cl)c1O)c1ccc2c(c1)OCO2,-0.3,.,.,.,.,.,.
COc1cc(/C=C2/C(=O)NN(c3ccc(Cl)cc3)C2=O)cc(OC)c1O,6.0,0.8,62.6*,-1.4,62.1*,-53.4,54.5*
COc1ccc(Cl)cc1NC(=O)c1cc(-c2ccco2)on1,-9.0,1.7,45.5*,-13.3,12.1,-14.8,1.6
O=c1c2ccccc2c(C=NCc2ccccn2)c(O)n1-c1ccccc1,-15.7,-9.9,48.8*,-13.0,34.5,-37.7,6.5
N#Cc1c(SCC(=O)Nc2nc3ccc(Br)cc3s2)sc2c(O)cc(=O)[nH]c12,.,-16.1,104.7*,-32.8,53.2*,28.7,-5.3
O=C(c1ccc(Cl)cc1)c1cnc(-c2ccccc2)s1,.,2.9,4.3,1.8,.,.,.
COc1ccc(Cl)cc1NC(=O)CCCNC(=O)c1ccc(Cl)cc1,-0.9,3.9,136.7*,-2.6,7.3,-0.7,3.3
SMILES,UCH37 inh,PLCg1 inh,Rpn11 inh,PLCb3 inh,Rpn11 confirm,MMP-2 inh,Thrombin inh
CC(=O)C1C(c2ccc(C)cc2)c2c(n[nH]c2C)CC1(C)O (stereo not drawn),-0.1,3.8,-4.6,3.9,.,.,.
S=C(c1cn(CCOc2cccc3ccccc23)c2ccccc12)N1CCCC1,-17.4,-3.6,46.0*,-2.0,51.8*,-34.2,27.9
CCOC(=O)NC(=O)CSc1nc(C)cc(C(F)(F)F)c1C#N,-0.7,-38.2,32.2,-40.1,.,.,.
CCCSc1nnc(NC(=O)CSc2sc3c(O)cc(=O)[nH]c3c2C#N)s1,9.9,-9.5,4.1,-30.4,.,.,.
CN(C)S(=O)(=O)c1ccc(NCC2COc3ccccc3O2)c([N+](=O)[O-])c1 (stereo not drawn),1.7,3.8,0.6,3.1,.,.,.
O=C(Nc1ccccc1)C1CCCCC1,2.8,4.9,-0.6,2.6,.,.,.
CCC(OC(=O)c1ccco1)C(=O)NCc1ccco1 (stereo not drawn),-2.4,0.1,128.5*,2.4,-5.0,-25.4,-1.9
O=C1NN(c2ccc(Cl)cc2)C(=O)/C1=C\c1ccc(-c2cccc(C(=O)O)c2)o1,6.0,-1.4,103.6*,-13.6,141.9*,17.4,12.0
O=C(CN1C(=O)CCC1=O)Nc1ccc2c3c(cccc13)CC2,-5.5,-5.1,101.8*,-13.3,7.2,-11.8,1.3
COc1cc(C=NNC(=O)c2csc3c2CCCC3)ccc1OCCN1CCOCC1,5.8,.,.,.,.,.,.
CSc1nsc(/C=C/Nc2ccc(Cl)cc2)c1C#N,-2.2,-38.5,43.0*,-44.9,15.8,-29.7,-9.5
Nc1c(N(CCC2=CCCCC2)C(=O)CCCOc2ccccc2)c(=O)[nH]c(=O)n1Cc1ccccc1,-0.2,3.8,-1.8,-4.0,.,.,.
COC(=O)C1=C(C)N(CCc2ccc(OC)c(OC)c2)C(=O)/C1=C\N(C)C,6.3,-0.2,60.3*,-0.4,-9.9,5.4,-10.6
CC(=NNC(=O)c1ccc(Cn2cc(Br)cn2)o1)c1cccc(NC(=O)C(C)(C)C)c1,3.5,.,.,.,.,.,.
CC(=NNC(=O)CC1N=C(Cc2ccccc2)NNC1=O)c1ccc(Br)cc1 (stereo not drawn),4.7,.,.,.,.,.,.
N#Cc1c(SCC(=O)Nc2nccs2)sc2c(O)cc(=O)[nH]c12,.,-2.5,60.5*,-37.2,20.6,26.2,7.0
NS(=O)(=O)c1ccc(NC(=O)c2cccc(N3C(=O)c4ccccc4C3=O)c2)cc1,.,-10.1,79.0*,-15.6,81.8*,i,-11.8
N#Cc1ccc(NC(=O)CSc2nc3[nH]c(=O)cc(O)c3s2)cc1,4.6,-3.2,8.1,-9.8,.,.,.
CC(=NNC(=O)Cc1csc(N2CCOCC2)n1)c1ccccc1,4.3,.,.,.,.,.,.
Cc1cc(=O)[nH]c(NN=Cc2cc(C)n(-c3ccccc3)c2C)n1,3.1,.,.,.,.,.,.
CCC(C)[C@H](NC(=O)N1CCn2c1nc1ccccc12)C(=O)NCCc1ccc(OC)c(OC)c1 (stereo partly drawn),3.7,-0.7,-14.1,-6.9,.,.,.
COc1ccccc1N(CC(=O)Nc1ccccc1C(=O)NC(C)C)S(C)(=O)=O,-2.1,2.4,-2.1,2.5,.,.,.
N#Cc1cc(C(=O)c2cc(Br)ccc2O)cn(Cc2ccccc2)c1=O,9.6,-2.1,49.7*,-8.5,12.6,-0.1,18.0
O=C(CON=C1CCCc2nonc21)Nc1ccccc1Cl,-1.2,.,.,.,.,.,.
CC1CN(C(=O)c2cccc(S(=O)(=O)N3CCN(c4ccc(F)cc4)CC3)c2)CC(C)O1 (stereo not drawn),3.9,5.3,0.9,-8.5,.,.,.
